Measured values from ChEMBL document CHEMBL2321795, “Solubility-driven optimization of (pyridin-3-yl) benzoxazinyl-oxazolidinones leading to a promising antibacterial agent” (J Med Chem, 2013).
Converted amounts (≈) assume the structure as drawn.

Legend:
[1] = Tmax in Sprague-Dawley rat at 50 mg/kg, po by LC-MS analysis; format: ADME, organism-based; design: dose 50 mg/kg, route oral; details: in vivo
Method in brief: (§1)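 Rats were dosed orally or by intravenous injection. For prodrugs, all parameters were based on the active parent antibacterial detected in plasma, and each prodrug dose was also given as an equivalent parent dose. Parameters were Cmax, Tmax, elimination T1/2, AUC from the concentration–time curve, clearance and oral bioavailability F.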

[2] = test system: Staphylococcus epidermidis; experiment: Antibacterial activity against methicillin-sensitive Staphylococcus epidermidis after 16 hrs by NCCLS agar dilution method; format: functional
Method in brief: (§2)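 Agar dilution MIC. Stocks were 320 μg/mL in 50% aqueous DMSO, 2-fold serially diluted in sterile water, then diluted 10-fold into Mueller–Hinton agar to give 16–0.03125 μg/mL final. Organisms were grown in MH broth at 35 °C for 8 h and adjusted to 0.5 McFarland. They were spotted onto drug-containing plates with a multipoint inoculator and incubated at 35 °C for 16 h. Linezolid was the positive control.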

[3] = AUC in Sprague-Dawley rat at 50 mg/kg, po by LC-MS analysis; format: ADME, organism-based; design: dose 50 mg/kg, route oral; details: plasma; method in brief: as §1
[4] = test system: Staphylococcus epidermidis; experiment: Antibacterial activity against linezolid-resistant Staphylococcus epidermidis after 16 hrs by NCCLS agar dilution method; format: functional; method in brief: as §2
Enterococcus faecalis [5] = experiment: Antibacterial activity against Enterococcus faecalis after 16 hrs by NCCLS agar dilution method; format: functional
Method in brief: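 Agar dilution MIC per NCCLS, 6 E. faecalis strains. Stock was 320 μg/mL in 50% water/DMSO, serially 2-fold diluted in sterile water, then 10-fold into Mueller–Hinton agar to give 16–0.03125 μg/mL final. Inocula came from MH broth cultures grown 8 h at 35 °C, adjusted to 0.5 McFarland and spotted by multipoint inoculator. Plates were read after 16 h at 35 °C.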

[6] = test system: Staphylococcus epidermidis; experiment: Antibacterial activity against methicillin-resistant Staphylococcus epidermidis after 16 hrs by NCCLS agar dilution method; format: functional; method in brief: as §2
Enterococcus faecalis [7] = experiment: Antibacterial activity against linezolid-resistant Enterococcus faecalis after 16 hrs by NCCLS agar dilution method; format: functional; method in brief: as §2
[8] = Cmax in Sprague-Dawley rat at 50 mg/kg, po by LC-MS analysis; format: ADME, organism-based; design: dose 50 mg/kg, route oral; details: in vivo; method in brief: as §1
Enterococcus faecium [9] = experiment: Antibacterial activity against linezolid-resistant Enterococcus faecium after 16 hrs by NCCLS agar dilution method; format: functional; method in brief: as §2
Staphylococcus aureus [10] = experiment: Antibacterial activity against methicillin-resistant Staphylococcus aureus after 16 hrs by NCCLS agar dilution method; format: functional; method in brief: as §2
Streptococcus pneumoniae = experiment: Antibacterial activity against penicillin-resistant Streptococcus pneumoniae after 16 hrs by NCCLS agar dilution method; format: functional; method in brief: as §2
Staphylococcus aureus [11] = experiment: Antibacterial activity against methicillin-sensitive Staphylococcus aureus after 16 hrs by NCCLS agar dilution method; format: functional; method in brief: as §2
Staphylococcus aureus [12] = experiment: Antibacterial activity against linezolid-resistant Staphylococcus aureus after 16 hrs by NCCLS agar dilution method; format: functional; method in brief: as §2
Staphylococcus aureus [13] = experiment: Antibacterial activity against Staphylococcus aureus ATCC 29213 after 16 hrs by NCCLS agar dilution method; format: functional; details: ATCC 29213, 16 h; method in brief: as §2
[14] = Elimination half life in Sprague-Dawley rat at 50 mg/kg, po by LC-MS analysis; format: ADME, organism-based; design: dose 50 mg/kg, route oral; details: in vivo, read-out: beta t1/2 (converted); method in brief: as §1
[15] = Oral bioavailability in Sprague-Dawley rat at 15 mg/kg; format: ADME, organism-based; details: in vivo; method in brief: as §1
[16] = Elimination half life in Sprague-Dawley rat at 15 mg/kg, po by LC-MS analysis; format: ADME, organism-based; design: dose 15 mg/kg, route oral; details: in vivo, read-out: beta t1/2 (converted); method in brief: as §1
[17] = AUC in Sprague-Dawley rat at 15 mg/kg, po by LC-MS analysis; format: ADME, organism-based; design: dose 15 mg/kg, route oral; details: plasma
Method in brief: (§3)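 Rats dosed orally or by intravenous injection. AUC is the area under the plasma concentration–time curve. For the prodrug entries, all PK values were based on the amount of the active parent antibacterial detected, not the administered prodrug.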

[18] = Elimination half life in Sprague-Dawley rat at 5 mg/kg, iv by LC-MS analysis; format: ADME, organism-based; design: dose 5 mg/kg, route intravenous; details: in vivo, read-out: beta t1/2 (converted)
Method in brief: (§4)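 Rats received the compound by intravenous injection, with oral dosing run in parallel. Clearance (CLz) is reported in L/h/kg. Elimination half-life (T1/2) is reported in h and was taken from the plasma concentration–time profile.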

[19] = target: Voltage-gated inwardly rectifying potassium channel KCNH2 (Homo sapiens, UniProt Q12809)
Sequence of Voltage-gated inwardly rectifying potassium channel KCNH2 (Q12809 whole entry): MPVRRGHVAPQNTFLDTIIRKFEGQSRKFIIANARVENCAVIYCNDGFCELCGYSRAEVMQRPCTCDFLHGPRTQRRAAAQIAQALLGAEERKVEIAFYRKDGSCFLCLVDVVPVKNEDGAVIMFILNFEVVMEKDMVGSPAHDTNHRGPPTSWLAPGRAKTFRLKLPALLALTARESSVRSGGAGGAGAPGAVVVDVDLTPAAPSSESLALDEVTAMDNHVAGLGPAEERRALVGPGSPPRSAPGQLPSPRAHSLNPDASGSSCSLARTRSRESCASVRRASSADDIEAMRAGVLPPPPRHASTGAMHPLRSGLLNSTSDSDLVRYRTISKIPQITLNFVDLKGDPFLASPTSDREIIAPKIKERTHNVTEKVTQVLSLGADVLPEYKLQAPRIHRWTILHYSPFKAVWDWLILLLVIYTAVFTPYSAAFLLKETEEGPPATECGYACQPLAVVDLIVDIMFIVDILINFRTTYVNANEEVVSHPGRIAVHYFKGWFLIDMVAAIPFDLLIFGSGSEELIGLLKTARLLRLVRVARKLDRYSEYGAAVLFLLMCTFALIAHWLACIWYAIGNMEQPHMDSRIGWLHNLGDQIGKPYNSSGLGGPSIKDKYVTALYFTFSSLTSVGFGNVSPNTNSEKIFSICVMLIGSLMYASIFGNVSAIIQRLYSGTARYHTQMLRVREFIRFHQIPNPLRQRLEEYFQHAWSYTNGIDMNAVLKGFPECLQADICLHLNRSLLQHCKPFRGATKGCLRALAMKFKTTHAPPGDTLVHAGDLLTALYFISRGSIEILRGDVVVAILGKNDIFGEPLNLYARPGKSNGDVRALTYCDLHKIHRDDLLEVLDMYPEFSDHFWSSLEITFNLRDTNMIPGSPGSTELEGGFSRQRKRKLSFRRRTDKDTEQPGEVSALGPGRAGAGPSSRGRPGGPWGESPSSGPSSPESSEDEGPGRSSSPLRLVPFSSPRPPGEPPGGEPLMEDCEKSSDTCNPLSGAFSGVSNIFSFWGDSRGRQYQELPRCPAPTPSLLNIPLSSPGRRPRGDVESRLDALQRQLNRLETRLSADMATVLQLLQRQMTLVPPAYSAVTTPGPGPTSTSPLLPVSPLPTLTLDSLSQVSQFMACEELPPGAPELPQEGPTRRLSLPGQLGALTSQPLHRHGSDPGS

[20] = Tmax in Sprague-Dawley rat at 15 mg/kg, po by LC-MS analysis; format: ADME, organism-based; design: dose 15 mg/kg, route oral; details: in vivo; method in brief: as §1
[21] = AUC in Sprague-Dawley rat at 5 mg/kg, iv by LC-MS analysis; format: ADME, organism-based; design: dose 5 mg/kg, route intravenous; details: plasma; method in brief: as §3
Enterococcus faecium [22] = experiment: Ratio of linezolid MIC to compound MIC for linezolid-resistant Enterococcus faecium; format: functional
Method in brief: (§5)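 Agar dilution per NCCLS, with linezolid tested alongside as control. Compounds were diluted 2-fold in sterile water, then 10-fold into Mueller–Hinton agar (final 16–0.03125 μg/mL). Strains (E. faecalis 3, E. faecium 3, S. aureus 3, S. epidermidis 1) were grown in MH broth at 35 °C for 8 h, adjusted to 0.5 McFarland, multipoint-inoculated, and incubated at 35 °C for 16 h. The ratio is linezolid MIC over compound MIC.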

Staphylococcus aureus [23] = experiment: Ratio of linezolid MIC to compound MIC for linezolid-resistant Staphylococcus aureus; format: functional; method in brief: as §5
[24] = Cmax in Sprague-Dawley rat at 15 mg/kg, po by LC-MS analysis; format: ADME, organism-based; design: dose 15 mg/kg, route oral; details: in vivo; method in brief: as §1
[25] = test system: Staphylococcus epidermidis; experiment: Ratio of linezolid MIC to compound MIC for linezolid-resistant Staphylococcus epidermidis; format: functional; method in brief: as §5
Enterococcus faecalis [26] = experiment: Ratio of linezolid MIC to compound MIC for linezolid-resistant Enterococcus faecalis; format: functional; method in brief: as §5
[27] = Clearance in Sprague-Dawley rat at 5 mg/kg, iv by LC-MS analysis; format: ADME, organism-based; design: dose 5 mg/kg, route intravenous; details: in vivo; method in brief: as §4
[28] = Elimination half life in Sprague-Dawley rat at 5.6 mg/kg, iv by LC-MS analysis; format: ADME, organism-based; design: dose 5.6 mg/kg, route intravenous; details: in vivo, read-out: beta t1/2 (converted); method in brief: as §1
Rattus norvegicus [29] = experiment: AUC in Sprague-Dawley rat at 10 mg/kg, po by LC-MS analysis; format: ADME, organism-based, Plasma; design: dose 10 mg/kg, route oral; details: in vivo; method in brief: as §1
[30] = Cmax in Sprague-Dawley rat at 10 mg/kg, po by LC-MS analysis; format: ADME, organism-based; design: dose 10 mg/kg, route oral; details: in vivo; method in brief: as §1
[31] = Tmax in Sprague-Dawley rat at 10 mg/kg, po by LC-MS analysis; format: ADME, organism-based; design: dose 10 mg/kg, route oral; details: in vivo; method in brief: as §1
Rattus norvegicus [32] = experiment: Oral bioavailability in Sprague-Dawley rat at 10 mg/kg; format: ADME, organism-based; details: in vivo; method in brief: as §1
Rattus norvegicus [33] = experiment: AUC in Sprague-Dawley rat at 5.6 mg/kg, iv by LC-MS analysis; format: ADME, organism-based, Plasma; design: dose 5.6 mg/kg, route intravenous; details: in vivo; method in brief: as §1
[34] = Elimination half life in Sprague-Dawley rat at 10 mg/kg, po by LC-MS analysis; format: ADME, organism-based; design: dose 10 mg/kg, route oral; details: in vivo, read-out: beta t1/2 (converted); method in brief: as §1

Row | Structure (SMILES) | MIC [2] | MIC [4] | MIC (Enterococcus faecalis [5]) | MIC [6] | MIC (Enterococcus faecalis [7]) | MIC (Enterococcus faecium [9]) | MIC (Staphylococcus aureus [10]) | MIC (Streptococcus pneumoniae) | MIC (Staphylococcus aureus [11]) | MIC (Staphylococcus aureus [12]) | MIC (Staphylococcus aureus [13]) | IC50 [19] | other results
1 | N#Cc1ccc(-c2ccc3c(c2)OC[C@H]2[C@H](CO)OC(=O)N32)cn1 | 0.25 µg/mL (≈ 0.773 µM) | 4 µg/mL (≈ 12.4 µM) | 1 µg/mL (≈ 3.09 µM) | 0.125 µg/mL (≈ 0.387 µM) | 2 µg/mL (≈ 6.19 µM) | 2 µg/mL (≈ 6.19 µM) | 0.25 µg/mL (≈ 0.773 µM) | 0.25 µg/mL (≈ 0.773 µM) | 0.25 µg/mL (≈ 0.773 µM) | 4 µg/mL (≈ 12.4 µM) | 0.25 µg/mL (≈ 0.773 µM) | – | Tmax [1]: 4.5 h; AUC [3]: 33400 ng·h/mL; Cmax [8]: 3020 ng/mL; half-life [14]: 4.69 h
2 | CN1C[C@@H](c2ccc(-c3ccc4c(c3)OC[C@H]3[C@H](CO)OC(=O)N43)cn2)OC1=O | 0.25 µg/mL (≈ 0.629 µM) | 2 µg/mL (≈ 5.03 µM) | 1 µg/mL (≈ 2.52 µM) | 0.25 µg/mL (≈ 0.629 µM) | 2 µg/mL (≈ 5.03 µM) | 2 µg/mL (≈ 5.03 µM) | 0.5 µg/mL (≈ 1.26 µM) | 0.5 µg/mL (≈ 1.26 µM) | 0.5 µg/mL (≈ 1.26 µM) | 4 µg/mL (≈ 10.1 µM) | 0.5 µg/mL (≈ 1.26 µM) | > 40 µM | bioavailability [15]: 44.8%; half-life [16]: 1.93 h; AUC [17]: 2170 ng·h/mL; half-life [18]: 2.51 h; Tmax [20]: 1 h; AUC [21]: 1560 ng·h/mL; Ratio (Enterococcus faecium [22]): 4; Ratio (Staphylococcus aureus [23]): 4; Cmax [24]: 809 ng/mL; Ratio [25]: 4; Ratio (Enterococcus faecalis [26]): 4; clearance [27]: 53.7 mL/min/kg
3 | O=C1OC(CO)CN1c1ccc(-c2ccc3c(c2)OC[C@H]2[C@H](CO)OC(=O)N32)cn1 (stereo partly drawn) | 0.25 µg/mL (≈ 0.605 µM) | 4 µg/mL (≈ 9.68 µM) | 0.5 µg/mL (≈ 1.21 µM) | 0.5 µg/mL (≈ 1.21 µM) | 4 µg/mL (≈ 9.68 µM) | 4 µg/mL (≈ 9.68 µM) | 0.5 µg/mL (≈ 1.21 µM) | 0.5 µg/mL (≈ 1.21 µM) | 0.5 µg/mL (≈ 1.21 µM) | 8 µg/mL (≈ 19.4 µM) | 0.5 µg/mL (≈ 1.21 µM) | > 40 µM | half-life [28]: 1.08 h; AUC (Rattus norvegicus [29]): 1491 ng·h/mL; Cmax [30]: 332 ng/mL; Tmax [31]: 0.38 h; F (Rattus norvegicus [32]): 27.5%; AUC (Rattus norvegicus [33]): 2800 ng·h/mL; half-life [34]: 2.25 h
